From ChEMBL document CHEMBL2311315, “Radiosynthesis and evaluation of [¹¹C-carbonyl]-labeled carbamates as fatty acid amide hydrolase radiotracers for positron emission tomography” (J Med Chem, 2013)

Tests used:
[1] = target: T1, Fatty-acid amide hydrolase 1 (Rattus norvegicus) (UniProt P97612); test: Inhibition of FAAH-mediated [3H]anandamide hydrolysis in rat brain homogenate assessed as [3H]ethanolamine production at 100 nM incubated for 60 mins prior to substrate addition measured after 10 mins by liquid scintillation counting analysis relative to control; type: tissue-based
T1 sequence (whole entry): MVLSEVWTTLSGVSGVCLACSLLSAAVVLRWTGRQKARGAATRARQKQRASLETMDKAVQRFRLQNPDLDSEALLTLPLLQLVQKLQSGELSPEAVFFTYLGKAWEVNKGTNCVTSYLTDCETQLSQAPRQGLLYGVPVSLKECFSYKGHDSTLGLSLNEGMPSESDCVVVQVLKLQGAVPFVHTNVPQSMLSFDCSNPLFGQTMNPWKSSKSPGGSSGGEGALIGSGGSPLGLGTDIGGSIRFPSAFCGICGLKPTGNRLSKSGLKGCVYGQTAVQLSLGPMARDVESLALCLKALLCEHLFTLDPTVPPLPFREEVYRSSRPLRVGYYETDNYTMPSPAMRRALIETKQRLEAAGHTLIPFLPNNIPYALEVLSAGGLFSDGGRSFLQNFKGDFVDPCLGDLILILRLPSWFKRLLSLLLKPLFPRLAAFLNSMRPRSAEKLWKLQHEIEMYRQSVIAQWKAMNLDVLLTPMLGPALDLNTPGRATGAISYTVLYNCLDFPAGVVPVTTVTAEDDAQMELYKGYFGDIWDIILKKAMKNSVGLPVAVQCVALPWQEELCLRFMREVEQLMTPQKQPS
Summary of the method: (§1)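 Rat brain homogenate (0.5 μg protein) preincubated with inhibitor 60 min, then 0.5 μM [3H]anandamide (ethanolamine-labelled) added and incubated a further 10 min at 37 °C. Reaction stopped with charcoal in 0.5 M HCl; aqueous [3H]ethanolamine counted by liquid scintillation with quench correction. Values are % inhibition ± SEM, n = 3.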

[2] = target: T1, Fatty-acid amide hydrolase 1 (Rattus norvegicus); test: Inhibition of FAAH-mediated [3H]anandamide hydrolysis in rat brain homogenate assessed as [3H]ethanolamine production at 10 nM incubated for 60 mins prior to substrate addition measured after 10 mins by liquid scintillation counting analysis relative to control; type: tissue-based; summary of the method: as §1
[3] = target: T1, Fatty-acid amide hydrolase 1 (Rattus norvegicus); test: Inhibition of FAAH-mediated [3H]anandamide hydrolysis in rat brain homogenate assessed as [3H]ethanolamine production at 1 nM incubated for 60 mins prior to substrate addition measured after 10 mins by liquid scintillation counting analysis relative to control; type: tissue-based
Summary of the method: (§2)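 Rat brain homogenate (0.5 μg protein) preincubated with inhibitor 60 min, then 0.5 μM [3H]anandamide (ethanolamine-labelled) added and incubated a further 10 min at 37 °C. Reaction stopped with charcoal in 0.5 M HCl; aqueous [3H]ethanolamine counted by liquid scintillation with quench correction.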

[4] = target: T1, Fatty-acid amide hydrolase 1 (Rattus norvegicus); test: Inhibition of FAAH-mediated [3H]anandamide hydrolysis in rat brain homogenate assessed as [3H]ethanolamine production at 0.1 nM incubated for 60 mins prior to substrate addition measured after 10 mins by liquid scintillation counting analysis relative to control; type: tissue-based; summary of the method: as §2
[5] = Half life in phosphate buffer at pH 7.4 by HPLC analysis; type: physicochemical
[6] = 1-octanol-phosphate buffer partition coefficient, log D of the compound at pH 7.4; type: physicochemical; settings: octanol/water
Summary of the method: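 Radiotracer partitioned between 1-octanol and 0.02 M phosphate buffer, pH 7.4. Each determination replicated six times.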

[7] = test system: Rattus norvegicus; test: Biodistribution in URB597-pretreated Sprague-Dawley rat brain parenchyma at 0.3 to 0.8 nmol, iv administered 30 mins after […]-treatment measured after 60 mins by gamma counting analysis; type: ADME, organism-based; settings: in vivo, 1 h
Summary of the method: (§3)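 Rats (n = 3–4) were injected iv with [11C]-radiotracer as in the biodistribution procedure. At various times, whole brain was homogenized and exhaustively extracted with aqueous acetonitrile. Extracted (unbound) and tissue-bound radioactivity were counted. Binding rate was fitted to a one-phase exponential association, Y = Ymax(1 − exp(−KX)). Blocking used ip pretreatment with the FAAH inhibitor.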

[8] = Half life in URB597-pretreated Sprague-Dawley rat brain parenchyma at 0.3 to 0.8 nmol, iv administered 30 mins after […]-treatment; type: ADME, organism-based; summary of the method: as §3
[9] = test system: Cortex; test: Biodistribution in URB597-pretreated Sprague-Dawley rat brain cortex at 0.3 to 0.8 nmol, iv administered 30 mins after URB597-treatment measured after 40 mins by gamma counting analysis; type: ADME, organism-based; settings: in vivo
Summary of the method: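 Rats received 2 mg/kg ip (2 mL/kg saline with Tween 80) of the FAAH inhibitor, or vehicle alone, 30 min before tracer. Tracer was 30–60 MBq iv by tail vein (0.3–0.8 nmol; buffered saline, 0.5% Tween 80), n = 5. Cortex was excised at 40 min, weighed, gamma counted and decay-corrected. Reported as SUV, mean ± SD. Compared with vehicle by Student's t test.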

[10] = test system: Hypothalamus; test: Biodistribution in Sprague-Dawley rat brain hypothalamus at 0.3 to 0.8 nmol, iv after 40 mins by gamma counting analysis; type: ADME, organism-based; settings: in vivo
Summary of the method: (§4)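 Conscious male Sprague–Dawley rats (300–350 g), n = 5 per time point, received 30–60 MBq [11C]-radiotracer (70–170 GBq/μmol; 0.3–0.8 nmol) iv by tail vein in buffered saline with 0.5% Tween 80. Decapitated at 2 or 40 min. Dissected regions were weighed and gamma counted, decay-corrected to injection. Reported as SUV (%ID/g […]), mean ± SD.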

[11] = test system: Hypothalamus; test: Biodistribution in Sprague-Dawley rat brain hypothalamus at 0.3 to 0.8 nmol, iv after 2 mins by gamma counting analysis; type: ADME, organism-based; settings: in vivo; summary of the method: as §4
[12] = test system: Cortex; test: Biodistribution in Sprague-Dawley rat brain cortex at 0.3 to 0.8 nmol, iv after 40 mins by gamma counting analysis; type: ADME, organism-based; settings: in vivo; summary of the method: as §4
[13] = test system: Cortex; test: Biodistribution in Sprague-Dawley rat brain cortex at 0.3 to 0.8 nmol, iv after 2 mins by gamma counting analysis; type: ADME, organism-based; settings: in vivo; summary of the method: as §4
[14] = test system: Plasma; test: Percentage unbound in human plasma after 10 mins by ultrafiltration method; type: ADME, cell-free
Summary of the method: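 Human plasma from 6 blood samples was spiked with [11C]-radiotracer, held 10 min at ambient temperature, then ultrafiltered by centrifugation. Ultrafiltrate and plasma were counted and weighed. Binding to the device was corrected using pH 7.4 phosphate buffer in place of plasma.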

[15] = target: T1, Fatty-acid amide hydrolase 1 (Rattus norvegicus); test: Ratio of IC50 for FAAH in rat brain homogenate in the absence of preincubation phase to IC50 for FAAH in rat brain homogenate after 45 mins preincubation phase; type: tissue-based
[16] = target: T2, Fatty-acid amide hydrolase 1 (Rattus norvegicus, UniProt P97612); test: Inhibition of FAAH-mediated [3H]anandamide hydrolysis in rat brain homogenate assessed as [3H]ethanolamine production incubated for 45 mins prior to substrate addition measured after 10 mins by liquid scintillation counting analysis; type: tissue-based
T2 sequence (P97612 whole entry): T1 sequence (whole entry)
Summary of the method: (§5)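 Rat brain homogenate (0.5 μg protein) preincubated with inhibitor at 37 °C for 45 or 90 min, eight concentrations over 0.1–30 nM or six over 1–50 nM. Then 0.5 μM [3H]anandamide added for a further 10 min at 37 °C. Charcoal/HCl stop; [3H]ethanolamine in aqueous phase counted by scintillation. pI50 ± value reported, converted to IC50.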

[17] = target: T2, Fatty-acid amide hydrolase 1; test: Inhibition of FAAH-mediated [3H]anandamide hydrolysis in rat brain homogenate assessed as [3H]ethanolamine production incubated for 90 mins prior to substrate addition measured after 10 mins by liquid scintillation counting analysis; type: tissue-based; summary of the method: as §5
[18] = test system: Brain; test: Drug uptake in URB597-pretreated Sprague-Dawley rat brain parenchyma at 0.3 to 0.8 nmol, iv administered 30 mins after […]-treatment measured after 40 mins by gamma counting analysis; type: ADME, organism-based; settings: in vivo; summary of the method: as §3
[19] = test system: Brain; test: Drug uptake in URB597-pretreated Sprague-Dawley rat brain parenchyma at 0.3 to 0.8 nmol, iv administered 30 mins after […]-treatment measured after 5 mins by gamma counting analysis; type: ADME, organism-based; settings: in vivo; summary of the method: as §3

In the case of CN1CCC(NC(=O)Oc2cccc(-c3ccccc3)c2)CC1, the inhibition [1] is reported as 13%, the inhibition [2] is reported as 6% and the inhibition [3] is reported as 9%. The inhibition [4] was 6%.

With CN1CCC(NC(=O)Oc2ccc(O)c(-c3ccccc3)c2)CC1 the t1/2 [5] was 25 h, the inhibition [1] was 12% and the inhibition [2] was 1%. The inhibition [3] was -0.5% and the inhibition [4] was 2%.

Compound O=C(NC1CCCC1)Oc1ccc(O)c(-c2ccccc2)c1 has a t1/2 [5] of 138 h, a logD [6] of 2.8 and an inhibition [1] of 99%. It also gave an inhibition [2] of 80%, an inhibition [3] of 15% and an inhibition [4] of -8%.

O=[11C](NC1CCCCC1)Oc1ccc(O)c(-c2ccccc2)c1 gave a Drug uptake [7] of 90%, a half-life [8] of 6.6 min and an SUV [9] of 0.36. It also gave an SUV [10] of 1.14, an SUV [11] of 1.61 and a Drug uptake [12] of 80%. It also gave an SUV [12] of 2.49 and an SUV [13] of 2.4.

CCCCCCN[11C](=O)Oc1ccc(O)c(-c2ccccc2)c1 gave an SUV [9] of 0.27, an SUV [10] of 1.25 and an SUV [11] of 1.21. The Drug uptake [12] was 80%, the SUV [12] was 2.49 and the SUV [13] was 1.63.

In the case of CCCCCCNC(=O)Oc1ccc(O)c(-c2ccccc2)c1, the t1/2 [5] is reported as 77 h, the Fu [14] is reported as 0.35% and the logD [6] is reported as 3.67. It also gave an inhibition [1] of 100%, an inhibition [2] of 97% and an inhibition [3] of 44%. For the same compound, the inhibition [4] was 9%.

CCCCCCNC(=O)Oc1cccc(C2=NCCO2)c1 gave a Ratio IC50 [15] of 4, an IC50 [16] of 1.2 nM and a t1/2 [5] of 8.7 h. The IC50 [17] was 0.55 nM, the logD [6] was 3.33 and the inhibition [1] was 100%. The inhibition [2] was 100%, the inhibition [3] was 74% and the inhibition [4] was 9%.

O=C(NC1CCCCC1)Oc1ccc(O)c(-c2ccccc2)c1 showed a Ratio IC50 [15] of 4, an IC50 [16] of 9.4 nM and a t1/2 [5] of 121 h. It also gave an IC50 [17] of 4.9 nM, a Fu [14] of 0.75% and a logD [6] of 2.85. It also gave an inhibition [1] of 101%, an inhibition [2] of 69% and an inhibition [3] of 4%. It also gave an inhibition [4] of -2%.

With O=C(NC1CCC1)Oc1ccc(O)c(-c2ccccc2)c1 the t1/2 [5] was 89 h, the logD [6] was 3.42 and the inhibition [1] was 101%. For the same compound, the inhibition [2] was 70%, the inhibition [3] was 8% and the inhibition [4] was -0.1%.

Work on NC(=O)c1cccc(-c2cccc(OC(=O)NC3CCCCC3)c2)c1 [URB-597] yielded a t1/2 [5] of 19 h, a Fu [14] of 0.48% and a logD [6] of 3.61.

Compound O=C(NC1CCCC1)Oc1cccc(C2=NCCO2)c1 has a t1/2 [5] of 4.6 h, a logD [6] of 2.35 and an inhibition [1] of 99%. It also gave an inhibition [2] of 40%, an inhibition [3] of 4% and an inhibition [4] of -2%.

For O=[11C](NC1CCCC1)Oc1ccc(O)c(-c2ccccc2)c1, the Drug uptake [7] was 90%, the half-life [8] was 5.5 min and the Drug uptake [18] was “Not Active”. For the same compound, the Drug uptake [19] was “Not Active”, the SUV [9] was 0.33 and the SUV [10] was 1.22. For the same compound, the SUV [11] was 1.87, the Drug uptake [12] was 80% and the SUV [12] was 3.09. For the same compound, the SUV [13] was 2.36.

Compound CN1CCC(NC(=O)Oc2cccc(C3=NCCO3)c2)CC1 has a t1/2 [5] of 0.8 h, an inhibition [1] of 8% and an inhibition [2] of 3%. For the same compound, the inhibition [3] was 12% and the inhibition [4] was 6%.

O=[11C](NC1CCC1)Oc1ccc(O)c(-c2ccccc2)c1 gave an SUV [9] of 0.23, an SUV [10] of 1.48 and an SUV [11] of 1.81. The Drug uptake [12] was 80%, the SUV [12] was 3.37 and the SUV [13] was 2.68.

Work on NC(=O)c1cccc(-c2cccc(O[11C](=O)NC3CCCCC3)c2)c1 yielded an SUV [9] of 0.17, an SUV [10] of 0.51 and an SUV [11] of 0.47. For the same compound, the Drug uptake [12] was 80%, the SUV [12] was 0.94 and the SUV [13] was 0.79.

For O=C(NC1CCCCC1)Oc1cccc(C2=NCCO2)c1, the t1/2 [5] was 5.1 h, the logD [6] was 3.01 and the inhibition [1] was 99%. The inhibition [2] was 97%, the inhibition [3] was 31% and the inhibition [4] was 0.2%.
